Laboratory results: publication PMC4969713 (Journal of Alzheimer's Disease, 2016)
Entries after “also recorded” stand apart in the source; their conditions may differ. Counter-ions that a name gives are not always drawn.

Tests used:
[1] = molecular target: 5-HT7 receptor (Homo sapiens, UniProt P34969); experiment: Radioligand binding competition, 5-HT7
[2] = molecular target: T1, 5-HT2C receptor (Homo sapiens, UniProt P28335); experiment: Radioligand binding competition, 5-HT2C; conditions: Ki
T1 sequence (P28335 33-458): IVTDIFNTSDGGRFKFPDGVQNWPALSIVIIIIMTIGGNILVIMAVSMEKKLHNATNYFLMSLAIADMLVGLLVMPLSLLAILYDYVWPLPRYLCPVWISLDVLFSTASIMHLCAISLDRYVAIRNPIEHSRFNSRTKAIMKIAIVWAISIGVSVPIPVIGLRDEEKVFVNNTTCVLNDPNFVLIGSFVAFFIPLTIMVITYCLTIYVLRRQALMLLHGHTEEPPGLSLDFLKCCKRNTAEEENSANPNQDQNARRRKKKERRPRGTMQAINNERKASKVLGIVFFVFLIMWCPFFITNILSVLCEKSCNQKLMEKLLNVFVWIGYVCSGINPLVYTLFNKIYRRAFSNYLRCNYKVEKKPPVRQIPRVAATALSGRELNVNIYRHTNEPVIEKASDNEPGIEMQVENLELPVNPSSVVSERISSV

[3] = molecular target: 5-HT1A receptor (Homo sapiens, UniProt P08908); experiment: Radioligand binding competition, 5-HT1A
Chain of 5-HT1A receptor (P08908 whole entry): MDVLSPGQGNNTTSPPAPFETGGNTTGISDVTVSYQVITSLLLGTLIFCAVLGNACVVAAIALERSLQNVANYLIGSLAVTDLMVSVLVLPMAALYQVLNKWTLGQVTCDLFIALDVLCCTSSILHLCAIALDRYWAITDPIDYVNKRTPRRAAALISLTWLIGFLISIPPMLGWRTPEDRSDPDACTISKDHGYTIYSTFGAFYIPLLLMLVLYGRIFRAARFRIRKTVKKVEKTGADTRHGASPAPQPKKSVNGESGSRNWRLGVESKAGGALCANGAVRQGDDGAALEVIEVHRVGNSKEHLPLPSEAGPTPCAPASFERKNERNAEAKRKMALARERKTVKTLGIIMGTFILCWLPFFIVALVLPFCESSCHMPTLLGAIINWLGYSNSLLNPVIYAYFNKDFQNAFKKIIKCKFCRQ

[4] = molecular target: histamine H2 receptor (Homo sapiens, UniProt P25021); experiment: Radioligand binding competition, histamine H2
Chain of histamine H2 receptor (P25021 whole entry): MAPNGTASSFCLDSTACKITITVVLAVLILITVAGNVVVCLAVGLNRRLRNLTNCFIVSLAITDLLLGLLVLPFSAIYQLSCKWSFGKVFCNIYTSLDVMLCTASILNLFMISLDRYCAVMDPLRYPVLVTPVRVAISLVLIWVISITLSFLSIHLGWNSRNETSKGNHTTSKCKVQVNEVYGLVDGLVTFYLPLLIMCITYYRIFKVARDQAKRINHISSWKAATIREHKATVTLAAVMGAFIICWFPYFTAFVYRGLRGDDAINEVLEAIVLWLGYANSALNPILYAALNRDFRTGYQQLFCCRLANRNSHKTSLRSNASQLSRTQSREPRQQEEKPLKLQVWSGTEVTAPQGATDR

[5] = molecular target: histamine H3 receptor (Homo sapiens, UniProt Q9Y5N1); experiment: Radioligand binding competition, histamine H3
Chain of histamine H3 receptor (Q9Y5N1 whole entry, species assumed): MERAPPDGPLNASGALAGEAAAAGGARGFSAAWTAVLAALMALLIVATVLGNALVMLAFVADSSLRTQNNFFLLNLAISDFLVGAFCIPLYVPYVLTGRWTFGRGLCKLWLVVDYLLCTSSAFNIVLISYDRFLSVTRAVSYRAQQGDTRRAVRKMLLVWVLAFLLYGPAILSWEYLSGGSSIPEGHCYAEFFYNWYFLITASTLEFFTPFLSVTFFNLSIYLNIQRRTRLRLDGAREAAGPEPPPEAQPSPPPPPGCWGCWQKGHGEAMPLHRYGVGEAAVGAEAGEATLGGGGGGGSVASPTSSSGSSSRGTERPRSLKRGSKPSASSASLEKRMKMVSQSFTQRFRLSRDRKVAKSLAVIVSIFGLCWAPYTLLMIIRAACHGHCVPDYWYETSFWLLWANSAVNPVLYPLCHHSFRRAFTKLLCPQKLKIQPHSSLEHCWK

[6] = molecular target: imidazoline I2 receptor; experiment: Radioligand binding competition, imidazoline I2
[7] = molecular target: Adrenergic α2C (Homo sapiens, UniProt P18825); experiment: Radioligand competition, adrenergic α2C; assay type: binding
Chain of Adrenergic α2C (P18825 whole entry): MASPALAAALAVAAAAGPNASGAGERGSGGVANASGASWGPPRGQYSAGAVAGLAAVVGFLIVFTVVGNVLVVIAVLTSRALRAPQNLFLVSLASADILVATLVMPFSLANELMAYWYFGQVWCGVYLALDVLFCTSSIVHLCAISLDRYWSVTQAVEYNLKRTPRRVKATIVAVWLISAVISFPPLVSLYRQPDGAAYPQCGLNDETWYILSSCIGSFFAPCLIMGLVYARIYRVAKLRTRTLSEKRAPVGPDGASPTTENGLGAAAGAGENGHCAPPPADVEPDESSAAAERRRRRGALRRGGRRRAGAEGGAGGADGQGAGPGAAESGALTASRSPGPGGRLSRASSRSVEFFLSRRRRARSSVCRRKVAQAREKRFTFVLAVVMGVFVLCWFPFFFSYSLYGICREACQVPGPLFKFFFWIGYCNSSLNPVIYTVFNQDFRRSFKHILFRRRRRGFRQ

[8] = molecular target: Adrenergic α1D (Homo sapiens, UniProt P25100); experiment: Radioligand competition, adrenergic α1D; assay type: binding
Chain of Adrenergic α1D (P25100 whole entry): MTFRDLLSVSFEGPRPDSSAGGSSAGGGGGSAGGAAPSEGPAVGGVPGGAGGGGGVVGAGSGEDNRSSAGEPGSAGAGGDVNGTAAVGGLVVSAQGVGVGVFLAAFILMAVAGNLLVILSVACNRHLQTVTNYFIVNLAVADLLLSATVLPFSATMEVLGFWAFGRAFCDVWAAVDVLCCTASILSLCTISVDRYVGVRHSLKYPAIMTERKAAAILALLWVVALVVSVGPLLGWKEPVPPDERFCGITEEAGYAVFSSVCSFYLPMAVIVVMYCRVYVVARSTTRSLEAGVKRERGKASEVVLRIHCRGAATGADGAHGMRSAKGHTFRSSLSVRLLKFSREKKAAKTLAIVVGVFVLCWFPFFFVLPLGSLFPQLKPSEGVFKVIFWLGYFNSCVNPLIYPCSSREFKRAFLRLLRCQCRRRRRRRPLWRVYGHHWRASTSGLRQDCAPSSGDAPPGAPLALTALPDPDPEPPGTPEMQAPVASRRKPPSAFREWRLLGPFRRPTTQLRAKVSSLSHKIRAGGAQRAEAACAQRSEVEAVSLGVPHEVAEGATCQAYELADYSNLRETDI

[9] = system: calcium channels of L type; experiment: Target panel binding, calcium channel L type
[10] = molecular target: calcium channels of N type (Homo sapiens, UniProt Q00975); experiment: Target panel binding, calcium channel N type
[11] = molecular target: sigma 1 receptor (Homo sapiens, UniProt Q99720); experiment: Target panel binding, sigma 1
Chain of sigma 1 receptor (Q99720 whole entry, species assumed): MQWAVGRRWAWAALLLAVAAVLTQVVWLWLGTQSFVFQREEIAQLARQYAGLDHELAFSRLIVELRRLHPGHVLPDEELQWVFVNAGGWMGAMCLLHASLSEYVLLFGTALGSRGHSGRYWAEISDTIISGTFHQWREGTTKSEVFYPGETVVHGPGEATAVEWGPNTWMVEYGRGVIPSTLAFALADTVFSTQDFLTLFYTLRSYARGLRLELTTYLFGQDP

[12] = molecular target: 5-HT2B receptor (Homo sapiens, UniProt P41595); experiment: Intracellular Ca2+ mobilization in HEK 297 cells expressing 5-HT2B; assay type: cell-based
Chain of 5-HT2B receptor (P41595 whole entry): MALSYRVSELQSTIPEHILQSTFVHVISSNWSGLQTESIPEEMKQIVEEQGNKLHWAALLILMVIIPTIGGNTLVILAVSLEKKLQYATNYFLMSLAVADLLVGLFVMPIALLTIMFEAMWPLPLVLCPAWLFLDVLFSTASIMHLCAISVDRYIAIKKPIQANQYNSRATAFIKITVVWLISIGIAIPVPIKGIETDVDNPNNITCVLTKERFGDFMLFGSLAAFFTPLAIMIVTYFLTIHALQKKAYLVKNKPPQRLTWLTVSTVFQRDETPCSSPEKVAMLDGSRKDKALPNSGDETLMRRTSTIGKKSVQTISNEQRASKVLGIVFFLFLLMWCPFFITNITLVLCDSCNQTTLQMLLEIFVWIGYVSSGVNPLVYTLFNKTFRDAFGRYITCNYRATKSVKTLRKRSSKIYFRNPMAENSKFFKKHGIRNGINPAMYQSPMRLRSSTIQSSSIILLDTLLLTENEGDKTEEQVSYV

[13] = molecular target: H1 receptor (Homo sapiens, UniProt P35367); experiment: Histamine-induced Ca2+ mobilization in SK-N-SH cells; assay type: cell-based
Chain of H1 receptor (P35367 whole entry): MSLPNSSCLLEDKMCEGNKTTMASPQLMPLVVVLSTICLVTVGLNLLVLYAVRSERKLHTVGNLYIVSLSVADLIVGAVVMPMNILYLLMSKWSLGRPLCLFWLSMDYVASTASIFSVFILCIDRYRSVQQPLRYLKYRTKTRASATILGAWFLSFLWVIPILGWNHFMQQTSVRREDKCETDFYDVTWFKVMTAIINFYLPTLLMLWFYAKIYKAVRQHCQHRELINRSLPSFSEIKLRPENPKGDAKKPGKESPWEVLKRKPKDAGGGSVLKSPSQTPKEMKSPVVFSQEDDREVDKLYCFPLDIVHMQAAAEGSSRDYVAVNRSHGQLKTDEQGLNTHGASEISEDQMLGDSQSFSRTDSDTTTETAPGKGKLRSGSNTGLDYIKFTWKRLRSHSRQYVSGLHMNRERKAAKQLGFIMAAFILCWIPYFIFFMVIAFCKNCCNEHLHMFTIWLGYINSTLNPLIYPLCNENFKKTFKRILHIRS
Outline: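 SK-N-SH cells challenged with 10μM histamine; transient rise in intracellular free Ca2+ recorded as the response, with test compound examined for blockade of this histamine-evoked signal.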

[14] = Stability in aqueous solutions; assay type: physicochemical; conditions: 72 h, room temperature
Outline: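 Test compound was incubated for 72 h at room temperature. Media were distilled water, salt solution at pH 4.0 or pH 7.0, and physiological solution at pH 7.4. Read-out was the fraction of the original concentration remaining.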

[15] = Metabolism in human microsomes; assay type: in vitro ADME; conditions: for Remaining quantity: HLM
[16] = molecular target: CYP1A2 (Homo sapiens, UniProt P05177); experiment: Metabolism by recombinant CYP1A2; assay type: in vitro ADME
Chain of CYP1A2 (P05177 whole entry): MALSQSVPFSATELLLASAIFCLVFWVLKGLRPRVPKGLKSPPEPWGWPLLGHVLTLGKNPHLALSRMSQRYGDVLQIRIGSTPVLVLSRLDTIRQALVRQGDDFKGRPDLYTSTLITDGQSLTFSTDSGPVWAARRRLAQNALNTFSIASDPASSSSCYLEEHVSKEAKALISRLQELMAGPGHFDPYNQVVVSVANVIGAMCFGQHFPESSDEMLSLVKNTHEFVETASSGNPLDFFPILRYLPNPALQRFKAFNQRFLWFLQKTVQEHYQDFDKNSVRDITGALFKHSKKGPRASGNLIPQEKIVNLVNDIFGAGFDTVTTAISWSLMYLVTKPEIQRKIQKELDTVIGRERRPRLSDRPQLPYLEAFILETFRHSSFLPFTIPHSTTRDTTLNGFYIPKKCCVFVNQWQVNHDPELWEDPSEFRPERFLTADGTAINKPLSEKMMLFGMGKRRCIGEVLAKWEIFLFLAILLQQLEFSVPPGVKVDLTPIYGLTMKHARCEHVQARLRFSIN

[17] = Biodistribution of [3H]AVN-101 in rat organs; assay type: in vivo, Wistar rats; conditions: for concentration in Blood / concentration in Brain / concentration in Heart / concentration in Kidneys / concentration in Liver / concentration in Lungs / concentration in Spleen: [3H] label; for accumulation in brain higher than in blood: 4 h
[18] = system: male BALB/c mice; experiment: Elevated Platform test; assay type: in vivo; conditions: IP; Lorazepam 0.05 mg/kg, AVN-101 0.2 mg/kg; initial 2 min
[19] = system: BALB/c mice; experiment: Open Field test; assay type: in vivo; conditions: IP; Lorazepam 0.05 mg/kg, AVN-101 0.2 mg/kg
Outline: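 Male BALB/c mice received lorazepam 30 min or test compound 5 min before testing; controls received saline, with at least 8 per group. Time in the central zone was recorded during a 10-min exploration. Comparison with the control group used ANOVA with Fisher LSD.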

[20] = system: BALB/c mice; experiment: Porsolt forced swim test; assay type: in vivo; conditions: AVN-101 0.05 mg/kg IP once daily for 4 days
[21] = Median lethal dose after single administration; set-up: species or system mice; conditions: male, CD1, mouse, in vivo
Outline: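 Male CD1 mice received a single dose of test compound in saline, IP at 80–200 mg/kg or orally at 200–700 mg/kg. Each dose went to a separate group (n = 6). LD50 with standard error was derived by probit analysis.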

[22] = system: Wistar rats; experiment: 30 days toxicity, rats; assay type: in vivo; conditions: 0.5, 5 and 25 mg/kg PO daily
Outline: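 Wistar rats were randomised to vehicle, 0.5, 5 or 25 mg/kg, with 10 males and 10 females per group. Read-outs were body weight, plasma biochemistry markers, and macro- and microscopic observations.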

[23] = molecular target: 5-HT1B receptor; conditions: Table 2; cited from earlier work

Chain of 5-HT7 receptor (P34969 whole entry): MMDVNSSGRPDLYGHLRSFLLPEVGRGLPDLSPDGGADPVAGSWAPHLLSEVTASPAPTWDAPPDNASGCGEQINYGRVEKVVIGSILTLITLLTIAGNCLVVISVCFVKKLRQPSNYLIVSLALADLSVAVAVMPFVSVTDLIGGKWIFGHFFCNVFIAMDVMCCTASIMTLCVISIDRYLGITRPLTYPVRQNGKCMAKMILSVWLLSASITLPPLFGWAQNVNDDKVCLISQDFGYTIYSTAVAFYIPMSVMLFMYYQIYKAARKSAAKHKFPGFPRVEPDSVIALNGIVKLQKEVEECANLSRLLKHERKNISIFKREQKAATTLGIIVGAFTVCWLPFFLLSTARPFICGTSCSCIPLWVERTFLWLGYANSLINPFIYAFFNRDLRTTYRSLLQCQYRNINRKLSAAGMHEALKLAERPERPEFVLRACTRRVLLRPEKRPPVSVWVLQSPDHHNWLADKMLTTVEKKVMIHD

For `Cc1ccc2c(c1)c1c(n2CCc2ccccc2)CCN(C)C1` [AVN-101, 2,8-dimethyl-5-penethyl-2,3,4,5-tetra-hydro-1h-pyrido[[4,3-B]]indole hydrochloride], the IC50 [1] was 0.00028 µM, the “affinity higher than SB-742457” value [1] was ~4 orders of magnitude and the Ki [2] was 0.0012 to 0.002 µM. For the same compound, the Ki [3] was greater than 0.03 µM, the Ki [4] was 0.089 µM and the binding [5] was “totally inactive; also recorded: does not bind”. For the same compound, the Ki [6] was 0.179 µM, the Ki [7] was 0.00041 to 0.0036 µM and the Ki [8] was 0.0302 µM. For the same compound, the binding [9] was “does not bind”, the binding [10] was “does not bind” and the binding [11] was “does not bind”. The “agonistic activity (intracellular free Ca2+)” value ([12]; AVN-101 alone, 10μM) was “lacked intrinsic agonistic activity”, the “blockade of α methyl-serotonin-induced Ca2+ spike” value ([12]; αMet5-HT 5μM, AVN-101 10μM) was “effectively blocking” and the receptor activation [13] was “activated neither H1 nor H2 receptors”. For the same compound, the “blockade of agonist-induced cell response” value ([13]; 10μM histamine, Ca2+ mobilization) was “effectively blocked”, the “fraction of original concentration” value ([14]; distilled water) was 97.03% and the “fraction of original concentration” value ([14]; physiological solution pH 7.4) was 99.38%. The “fraction of original concentration” value ([14]; salt solution pH 4.0) was 98.05%, the “fraction of original concentration” value ([14]; salt solution pH 7.0) was 99.95% and the k el ([15]; 1μM) was 0.335. For the same compound, the “original AVN-101 consumed” value ([15]; 2μM, 30-min incubation) was 57%, the Remaining quantity ([15]; AVN-101 1 μM, 7.9 min) was 3.0% and the Remaining quantity ([15]; AVN-101 1 μM, 30 min) was 2%. For the same compound, the Remaining quantity ([15]; AVN-101 2 μM, 7.9 min) was 40.0%, the Remaining quantity ([15]; AVN-101 2 μM, 30 min) was 43% and the half-life at 1 µM ([15]; human, liver microsomes) was 2.07 min. The microsomal CLint at 1 µM ([15]; human, liver microsomes) was 335 µL/min/mg, the remaining at 0.5 h, 2 µM [16] was 46% and the “concentration in Blood” value ([17]; 4 h after IV 5 mg/kg) was 0.36 ± 0.01 µg/mL. For the same compound, the “concentration in Brain” value ([17]; 4 h after IV 5 mg/kg) was 9.44 ± 0.36 µg/mL, the “concentration in Heart” value ([17]; 4 h after IV 5 mg/kg) was 9.24 ± 0.23 µg/mL and the “concentration in Kidneys” value ([17]; 4 h after IV 5 mg/kg) was 6.50 ± 0.20 µg/mL. The “concentration in Liver” value ([17]; 4 h after IV 5 mg/kg) was 5.30 ± 0.16 µg/mL, the “concentration in Lungs” value ([17]; 4 h after IV 5 mg/kg) was 8.96 ± 0.11 µg/mL and the “concentration in Spleen” value ([17]; 4 h after IV 5 mg/kg) was 5.94 ± 0.15 µg/mL. For the same compound, the “concentration in Blood” value ([17]; 4 h after PO 10 mg/kg) was 0.46 ± 0.01 µg/mL, the “concentration in Brain” value ([17]; 4 h after PO 10 mg/kg) was 6.24 ± 0.24 µg/mL and the “concentration in Heart” value ([17]; 4 h after PO 10 mg/kg) was 3.28 ± 0.15 µg/mL. The “concentration in Kidneys” value ([17]; 4 h after PO 10 mg/kg) was 4.70 ± 0.22 µg/mL, the “concentration in Liver” value ([17]; 4 h after PO 10 mg/kg) was 3.78 ± 0.13 µg/mL and the “concentration in Lungs” value ([17]; 4 h after PO 10 mg/kg) was 3.20 ± 0.23 µg/mL. The “concentration in Spleen” value ([17]; 4 h after PO 10 mg/kg) was 3.74 ± 0.15 µg/mL, the “accumulation in brain higher than in blood” value ([17]; IV) was 26 fold and the “accumulation in brain higher than in blood” value ([17]; PO) was 13 fold. The “IV/PO, normalized, Kidneys” value ([17]; normalized by dose) was 2.77, the “IV/PO, normalized, Spleen” value ([17]; normalized by dose) was 3.18 and the “Organ bioavailability, Blood” value ([17]; rat, in vivo) was 63.9%. For the same compound, the “Organ bioavailability, Brain” value ([17]; rat, in vivo) was 33.0%, the “Organ bioavailability, Heart” value ([17]; rat, in vivo) was 17.7% and the “Organ bioavailability, Kidneys” value ([17]; rat, in vivo) was 36.2%. The “Organ bioavailability, Liver” value ([17]; rat, in vivo) was 35.6%, the “Organ bioavailability, Lungs” value ([17]; rat, in vivo) was 17.9% and the “Organ bioavailability, Spleen” value ([17]; rat, in vivo) was 31.5%. For the same compound, the “duration of freezing behavior” value [18] was “significantly reduced duration of the freezing behavior”, the “time spent in the central area” value [19] was “significant anxiolytic effect” and the “decrease in immobility time” value [20] was “comparable to that observed with either Fluoxetine or Desipramine”. The LD50 at 2 weeks ([21]; ip) was 105 ± 5 mg/kg, the LD50 at 2 weeks ([21]; po) was 331 ± 101 mg/kg and the signs of toxicity [22] was “No signs of toxicity”. For the same compound, the Ki [23] was 0.72 µM.
